# Source: ChEMBL document CHEMBL2346664, “Synthesis, characterization and in vitro anticancer evaluation of novel 1,2,4-triazolin-3-one derivatives” (2013)
# Key:
# Assay type in all cases: functional
# A498 = assay: Growth inhibition of human A498 cells assessed as cell growth at 10 '-5 M after 48 hrs by sulforhodamine B assay; settings: A498, 48 h, read-out: Activity
# Method in brief: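 Percent growth at each of the five concentrations of the 48 h continuous-exposure NCI SRB screen. Drug stocks were in DMSO at 400× the top final concentration and diluted in medium with gentamicin. Growth was calculated as [(Ti-Tz)/(C-Tz)]×100 when Ti ≥ Tz, or [(Ti-Tz)/Tz]×100 when Ti < Tz. Tz plates were fixed at drug addition; untreated wells served as control. Absorbance was read at 515 nm.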
# OVCAR-4 = assay: Growth inhibition of human OVCAR4 cells after 48 hrs by sulforhodamine B assay; settings: OVCAR-4, 48 h
# Method in brief: (§1)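 NCI 60-cell-line five-dose screen over 0.01, 0.1, 1, 10 and 100 µM, with 48 h continuous exposure at 37 °C and 5% CO2 after 24 h pre-incubation (5,000–40,000 cells/well). Cells were TCA-fixed (10% final for adherent, 16% for suspension), stained with SRB and read at 515 nm. GI50 was solved from [(Ti−Tz)/(C−Tz)]×100 = 50 against time-zero plates.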
# U-251 = assay: Growth inhibition of human U251 cells assessed as cell growth at 10 '-7 M after 48 hrs by sulforhodamine B assay; settings: U-251, 48 h, read-out: Activity
# SR = assay: Growth inhibition of human SR cells assessed as growth inhibition at 10 uM after 48 hrs by sulforhodamine B assay; settings: read-out: GI
# MDA-MB-435 = assay: Growth inhibition of human MDA-MB-435 cells assessed as cell growth at 10 '-6 M after 48 hrs by sulforhodamine B assay; settings: MDA-MB-435, 48 h, read-out: Activity
# UACC-257 = assay: Growth inhibition of human UACC257 cells assessed as cell growth at 10 '-6 M after 48 hrs by sulforhodamine B assay; settings: UACC-257, 48 h, read-out: Activity
# Malme-3M = assay: Growth inhibition of human MALME-3M cells assessed as cell growth at 10 '-7 M after 48 hrs by sulforhodamine B assay; settings: read-out: Activity
# NCI-H460 [1] = assay: Growth inhibition of human NCI-H460 cells assessed as cell growth at 10 '-4 M after 48 hrs by sulforhodamine B assay; settings: NCI-H460, 48 h, read-out: Activity
# NCI-H460 [2] = assay: Growth inhibition of human NCI-H460 cells after 48 hrs by sulforhodamine B assay; settings: NCI-H460, 48 h
# MDA-MB-468 = assay: Growth inhibition of human MDA-MB-468 cells assessed as cell growth at 10 '-6 M after 48 hrs by sulforhodamine B assay; settings: MDA-MB-468, 48 h, read-out: Activity
# T47D [3] = assay: Growth inhibition of human T47D cells after 48 hrs by sulforhodamine B assay
# SK-MEL-5 = assay: Growth inhibition of human SK-MEL-5 cells assessed as cell growth at 10 '-6 M after 48 hrs by sulforhodamine B assay; settings: SK-MEL-5, 48 h, read-out: Activity
# OVCAR-5 = assay: Growth inhibition of human OVCAR5 cells assessed as cell growth at 10 '-4 M after 48 hrs by sulforhodamine B assay; settings: OVCAR-5, 48 h, read-out: Activity
# IGROV-1 = assay: Growth inhibition of human IGROV1 cells assessed as cell growth at 10 '-5 M after 48 hrs by sulforhodamine B assay; settings: IGROV-1, 48 h, read-out: Activity
# MCF7 = assay: Growth inhibition of human MCF7 cells assessed as cell growth at 10 '-7 M after 48 hrs by sulforhodamine B assay; settings: MCF7, 48 h, read-out: Activity
# SF-268 = assay: Growth inhibition of human SF268 cells assessed as cell growth at 10 '-4 M after 48 hrs by sulforhodamine B assay; settings: SF-268, 48 h, read-out: Activity
# SNB-19 = assay: Growth inhibition of human SNB19 cells assessed as cell growth at 10 '-8 M after 48 hrs by sulforhodamine B assay; settings: SNB-19, 48 h, read-out: Activity
# HL-60(TB) = assay: Growth inhibition of human HL-60(TB) cells after 48 hrs by sulforhodamine B assay; settings: HL-60, 48 h; method in brief: as §1
# CCRF-CEM = assay: Growth inhibition of human CCRF-CEM cells assessed as growth inhibition at 10 uM after 48 hrs by sulforhodamine B assay; settings: read-out: GI
# Method in brief: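 NCI-60 primary single-dose screen at 10^-5 M, 48 h continuous exposure. Adherent cells were fixed with cold TCA (10% final) and suspension cells with 16% final TCA, then stained with 0.4% SRB in 1% acetic acid. Bound dye was solubilized in 10 mM Tris base and read at 515 nm. Output is growth percent relative to untreated controls, and GI% is 100 minus growth percent.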
# T47D [4] = assay: Growth inhibition of human T47D cells assessed as cell growth at 10 '-6 M after 48 hrs by sulforhodamine B assay; settings: read-out: Activity
# COLO 205 = assay: Growth inhibition of human COLO205 cells assessed as cell growth at 10 '-7 M after 48 hrs by sulforhodamine B assay; settings: COLO 205, 48 h, read-out: Activity
# SW-620 = assay: Growth inhibition of human SW620 cells assessed as cell growth at 10 '-4 M after 48 hrs by sulforhodamine B assay; settings: SW-620, 48 h, read-out: Activity
# RPMI-8226 [5] = assay: Growth inhibition of human RPMI8226 cells assessed as cell growth at 10 '-6 M after 48 hrs by sulforhodamine B assay; settings: RPMI-8226, 48 h, read-out: Activity
# NCI-H23 = assay: Growth inhibition of human NCI-H23 cells assessed as cell growth at 10 '-6 M after 48 hrs by sulforhodamine B assay; settings: NCI-H23, 48 h, read-out: Activity
# M14 = assay: Growth inhibition of human M14 cells assessed as cell growth at 10 '-7 M after 48 hrs by sulforhodamine B assay; settings: M14, 48 h, read-out: Activity
# SK-OV-3 = assay: Growth inhibition of human SKOV3 cells assessed as growth inhibition at 10 uM after 48 hrs by sulforhodamine B assay; settings: SK-OV-3, 48 h, read-out: GI
# MDA-MB-231 = assay: Growth inhibition of human MDA-MB-231 cells assessed as cell growth at 10 '-6 M after 48 hrs by sulforhodamine B assay; settings: MDA-MB-231, 48 h, read-out: Activity
# SK-MEL-28 = assay: Growth inhibition of human SK-MEL-28 cells after 48 hrs by sulforhodamine B assay; settings: SK-MEL-28, 48 h
# RPMI-8226 [6] = assay: Growth inhibition of human RPMI8226 cells assessed as cell growth at 10 '-5 M after 48 hrs by sulforhodamine B assay; settings: RPMI-8226, 48 h, read-out: Activity
# [7] = read-out: LD50 (the source's name)
smiles,measurement,setting,value
Cc1cc(=O)oc2cc(OCCn3c(C)nn(-c4ccc(Cl)cc4)c3=O)ccc12,growth at 10 µM,A498,8%
same,GI50,OVCAR-4,2680 nM
same,CC50,OVCAR-4; [7],> 1000 nM
same,growth at 0.1 µM,U-251,97%
same,inhibition of growth at 10 µM,SR,78.8%
same,growth at 1 µM,MDA-MB-435,-8%
same,growth at 1 µM,UACC-257,96%
same,growth at 0.1 µM,Malme-3M,104%
same,growth at 100 µM,NCI-H460 [1],8%
same,GI50,NCI-H460 [2],2800 nM
same,TGI,NCI-H460 [2],> 1000 nM
same,CC50,NCI-H460 [2]; [7],> 1000 nM
same,growth at 1 µM,MDA-MB-468,77%
same,GI50,T47D [3],7550 nM
same,TGI,T47D [3],> 1000 nM
same,CC50,T47D [3]; [7],> 1000 nM
same,growth at 1 µM,SK-MEL-5,47%
same,growth at 100 µM,OVCAR-5,45%
same,growth at 10 µM,IGROV-1,61%
same,growth at 0.1 µM,MCF7,93%
same,growth at 100 µM,SF-268,36%
same,growth at 0.01 µM,SNB-19,92%
same,GI50,HL-60(TB),2800 nM
same,inhibition of growth at 10 µM,CCRF-CEM,86.6%
same,growth at 1 µM,T47D [4],89%
same,growth at 0.1 µM,COLO 205,102%
same,growth at 100 µM,SW-620,25%
same,growth at 1 µM,RPMI-8226 [5],95%
same,growth at 1 µM,NCI-H23,64%
same,growth at 0.1 µM,M14,101%
same,inhibition of growth at 10 µM,SK-OV-3,58.9%
same,growth at 1 µM,MDA-MB-231,66%
same,GI50,SK-MEL-28,3130 nM
same,TGI,SK-MEL-28,> 1000 nM
same,CC50,SK-MEL-28; [7],> 1000 nM
same,growth at 10 µM,RPMI-8226 [6],50%
